The list is not random: actives were taken first. Their share in the collection is about 1.2%.
FN deposition inh – fibronectin deposition inhibition; AH1F fibroblasts, Alexa488-fibronectin deposition fluorescence, overnight; inhibition, % at 12.6 µM; 350,000 compounds, 0.086% hits; AID 743247;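 active means mean inhibition across replicates of 30% or more, regardless of how many single replicates reach that level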;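 further: positive control wells lacked labelled fibronectin entirely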
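Test system: AH1F fibroblast monolayer depositing Alexa488-labelled fibronectin into matrix. Input: 10000 cells per well. Technique: fluorescence, ex 485 nm, em 525 nm. Buffer or medium: DMEM plus 2% serum, read in PBS. Timing: 1 h cell adhesion before compound, then overnight fibronectin incubation. Compound: single dose, pinned. Read-out basis: inhibition from reduced deposited-fibronectin fluorescence.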
RAD54 branch – inhibitors of human RAD54 branch migration; Q92698; RAD54 Holliday junction branch migration, FAM/BHQ fluorescence; inhibition, % at 10.4 µM; 360,000 compounds, 0.14% hits; AID 602329;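 active means mean normalized replicate activity at least 40 and at least half of replicates scoring 40 or more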;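 further: 0% = median of neutral control wells and 100% = median of positive control wells; inhibitors cause a drop in the FAM fluorescence signal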
NSD2 inh – inhibitors of human histone methyltransferase NSD2; O96028; inhibition, % at 12.5 µM; 310,000 compounds, 0.54% hits; NSD2 peptide methylation, AlphaScreen, 120 min; in the data active means inhibition above about 50%
AF4-AF9 inh – MLL-AF4/AF9 protein interaction inhibition; 350,000 compounds, 0.47% hits; inhibition, % at 10 µM; AlphaScreen, biotin-AF4 peptide binding to FLAG-AF9;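 active means every replicate reaching a set inhibition limit, whatever the replicate mean, cut at about 25% in these data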;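 further: 0% = plate neutral control median and 100% = total signal loss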
RAD52 anneal inh – blocks human RAD52 DNA annealing; P43351; recombinant RAD52 DNA annealing, FRET fluorescence; inhibition, % at 18.7 µM; 360,000 compounds, 0.46% hits; AID 651710;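 active means every replicate showing at least 50% inhibition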
Target sequence (P43351 whole entry, looked up): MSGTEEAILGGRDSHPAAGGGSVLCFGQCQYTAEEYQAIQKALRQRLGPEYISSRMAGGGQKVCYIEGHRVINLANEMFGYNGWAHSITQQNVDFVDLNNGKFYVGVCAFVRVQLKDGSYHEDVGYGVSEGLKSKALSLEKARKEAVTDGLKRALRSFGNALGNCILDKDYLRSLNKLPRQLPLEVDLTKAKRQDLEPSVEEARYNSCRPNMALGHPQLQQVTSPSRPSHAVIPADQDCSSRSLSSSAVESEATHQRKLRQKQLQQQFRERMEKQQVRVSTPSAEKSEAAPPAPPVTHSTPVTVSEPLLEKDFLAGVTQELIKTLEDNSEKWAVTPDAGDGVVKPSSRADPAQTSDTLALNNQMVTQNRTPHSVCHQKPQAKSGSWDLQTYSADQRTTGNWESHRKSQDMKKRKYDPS
N-glyco inh – N-linked glycosylation inhibition | D54 ERlucT glycosylation luciferase reporter, 24 h; percent of 100 nM tunicamycin response | reporter increase, % at 12.5 µM | 360,000 compounds, 0.23% hits | AID 588692;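 active means mean luciferase reporter signal, scaled so untreated is 0 and the glycosylation-blocking control 100, at or above a set limit in every replicate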;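 further: luciferase carries N-glycosylation sites so blocking glycosylation raises the light; 0% = median of neutral control wells and 100% = median of 100 nM tunicamycin wells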
* marks the source's active call; other numbers are inactive results; . = no result shown; ! = not confirmed by another sample.

SMILES	FN deposition inh	RAD54 branch	NSD2 inh	AF4-AF9 inh	RAD52 anneal inh	N-glyco inh
CO[C@@H]1CN(C)C(=O)c2cc(NC(=O)Nc3ccc(Cl)cc3)ccc2OC[C@H](C)N(C)C[C@H]1C	-4	.	.	.	.	.
O=S(=O)(c1cccc(F)c1)N1CC[C@H]2[C@H](CO)Nc3ccc(-c4cccc(F)c4)cc3[C@H]21	36*	-1	.	.	.	.
O=C(Nc1ccc(C2=NCCN2)cc1)c1ccc(C(=O)Nc2ccc(C3=NCCN3)cc2)c([N+](=O)[O-])c1	-13	.	.	38*	104*	1
N#Cc1ccc(-c2ccc(C3[C@@H]4CN(C(=O)c5ccc6c(c5)OCO6)C[C@H]3N4)cc2)cc1 (some centres undefined)	-325	.	.	-5	56*!	.
CN(C)c1ccc(-c2ccnc3c2CC(C)(C(=O)Nc2cccc(OC(F)(F)F)c2)O3)cc1 (centres undefined)	19	3	1	5	-12	1
COc1cc(N/C(N)=N/c2nc(C)cc(C)n2)cc(OC)c1	-3	10	2	6	81*	5
O=C(Nc1cccc(S(=O)(=O)N2CCCC2)c1)c1cccc(S(=O)(=O)N2CCOCC2)c1	-2	-3	-3	26*	-18	-2
CN(C)CC#Cc1ccc([C@H]2[C@@H](CO)N3CCCCN(CC4CC4)C[C@H]23)cc1	.	1	.	26*	67*	.
O=C(C[C@@H]1C=C[C@@H](NC(=O)c2ccc(F)cc2)[C@@H](CO)O1)NCCc1ccncc1	-1	5	.	-2	-3	.
O=C(Nc1ccccc1NC(=O)NC1CCCCC1)NC1CCCCC1	-8	-7	5	.	.	0
Cc1ccc(S(=O)(=O)N(C)C[C@H]2OCCCC[C@@H](C)Oc3ccc(NS(=O)(=O)c4cccs4)cc3C(=O)N([C@@H](C)CO)C[C@H]2C)cc1	6	-11	.	-1	-26	.
CCc1ccc(NC(=O)c2nc(S(=O)(=O)Cc3ccccc3)ncc2Cl)cc1	51*	10	0	0	-14	-10
CC1=N/C(=C/c2ccco2)C(=O)O1	2	.	119*	-2	-20	2
Cc1cc(C)c(S(=O)(=O)Nn2cnnc2)c(C)c1	33*	-1	-2	-1	-2	3
CCOc1ccc2c(c1)C(C)=CC(C)(C)N2C(=O)Nc1ccccc1F	-3	-3	65*	17	-60	4
Cc1noc(C)c1NC(=O)Nc1ccc2c(c1)C(=O)N([C@@H](C)CO)C[C@H](C)[C@H](CN(C)Cc1ccncc1)OCCCC[C@H](C)O2	.	0	.	-1	-9	.
CN(C)c1ccc(C(CNC(=O)COc2ccc(Cl)cc2)N2CCCC2)cc1 (centres undefined)	-6	2	31	26*	-63	-2
C[C@H](CO)N1C[C@H](C)[C@H](CN(C)CC2CC2)OCCCC[C@H](C)Oc2ccc(NC(=O)Nc3ccc4c(c3)OCO4)cc2C1=O	.	17	.	36*	55*	.
C[C@@H]1CN([C@@H](C)CO)C(=O)c2cc(NS(C)(=O)=O)ccc2O[C@H]1CN(C)C(=O)Nc1cccc2ccccc12	.	-7	.	1	-15	.
COc1ccc(S(=O)(=O)Nc2ccc(O)c(Sc3ncn[nH]3)c2)cc1	.	-8	.	.	.	-1
CC=Cc1ccc2n(c1=O)C[C@H]1[C@H](CO)[C@@H](C(=O)N3CCc4ccccc4C3)N(C(=O)C3CC3)[C@@H]21 (mixture of isomers)	.	-5	.	0	-6	.
C[C@H](CO)N1C[C@H](C)[C@H](CN(C)Cc2ccc3c(c2)OCO3)Oc2ccc(NC(=O)NC3CCCCC3)cc2C1=O	.	4	.	-1	-4	.
O=C(Nc1ccc(Cl)c(Cl)c1)N[C@H]1CC[C@H](CCn2cc(C3CC3)nn2)O[C@H]1CO	3	-3	.	0	-3	.
Cc1noc(C)c1S(=O)(=O)N(C)C[C@H]1OCCCC[C@@H](C)Oc2ccc(NS(C)(=O)=O)cc2C(=O)N([C@@H](C)CO)C[C@@H]1C	.	0	.	-8	9	.
CN1C2=CC=CC=CC2=[N+](C)C12C([N+](=O)[O-])=CC(=[N+]([O-])[O-])C=C2[N+](=O)[O-] (centres undefined)	-11	-6	-2	3	-7	29*
COc1ccc(C2CC(c3cccs3)=NN2C(=O)c2ccccc2)cc1OC (centres undefined)	6	-3	-1	14	-7	-2
COc1ccc2c(c1)OC[C@H]1[C@H]2N2C(=O)c3ccc(C)cc3NC(=O)[C@@]2(C)[C@H]1c1ccccc1	1	-9	.	.	.	48*
Cc1ccc(S(=O)(=O)Nc2ccc3c(c2)n(C)c(=O)n3C)cc1	3	-2	0	-6	-8	65*

Screening results deposited in PubChem BioAssay by Broad Institute.
